In paper PMC9352169 (ACS Omega, 2022):

Tests used:
supercoiled pcDNA = assay: Photoinduced pcDNA cleavage; type: biochemical; settings: 250 μM complex + 0.1 μM pcDNA
[1] = Substitution kinetics of chlorides by L-methionine; type: physicochemical; settings: Nu = L-Met, 35 °C, pH 7.2; for k2^1st × 10^1: first step; for k1^2nd × 10^4: second step (ring closure)
Outline: (§1)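 Chloride substitution was followed by UV-vis under pseudo-first-order conditions: complex 50 μM with the nucleophile in ≥20-fold excess, in 5 mM Tris–HCl/50 mM NaCl, pH 7.2. Complex stocks were 5 mM in 5% DMF. Runs spanned 25–55 °C at 10 °C intervals, and the Tu trace was taken at 524 nm. Rate constants came from kobs vs [nucleophile] plots, with activation parameters from temperature dependence.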

[2] = system: guanosine-5′-monophosphate, 5′-GMP; assay: Substitution kinetics of chlorides by guanosine-5′-monophosphate; type: physicochemical; settings: Nu = 5′-GMP, 35 °C; for k2^1st × 10^1: first step; for k2^1st × 10^1 / k2^2nd × 10^2: pH 7.2; for k–1^2nd × 10^5: second step back reaction; for k2^2nd × 10^2: second step
Outline: as §1

[3] = system: human breast adenocarcinoma, MCF-7 cell line; assay: MTT cytotoxicity assay, MCF-7; type: cell-based; settings: for SI (IC50 of Vero cell line/IC50 of MCF-7 cell line): Vero vs MCF-7; for IC50: read-out: IC50 breast cancer MCF-7, MTT, 24 h incubation, n = 3
Outline: (§2)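 MTT viability assay. Vero cells were grown in MEM and MCF-7 cells in DMEM, both with 10% FBS and penicillin/streptomycin, at 37 °C and 5% CO2. Cells were exposed 24 h to test complex at 2, 4, 8, 16, 32 and 64 (DMSO stock). Viability was expressed relative to untreated control and IC50 computed. Values are mean ± SD of three independent experiments. SI = IC50 Vero / IC50 MCF-7.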

BSA = BSA (Bos taurus, UniProt P02769); assay: BSA fluorescence quenching titration; type: binding, bovine; settings: for Ksv × 10^–5: BSA 1.08 μM; for Ksv × 10^–5 / Decrease in initial BSA fluorescence: λem = 348 nm; for kq × 10^–13: BSA quenching; for KF × 10^–5 / n (number of binding sites): BSA, Scatchard; for Decrease in initial BSA fluorescence: pH 7.2
Outline: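 Complex stocks were 5 mM in DMSO, diluted in buffer, and samples were incubated about 14 h at 37 °C before reading. Emission was read at 348 nm and checked for inner-filter effects by UV-vis. Data were fitted by Stern–Volmer and Scatchard analysis.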

normal Vero cell line = assay: MTT cytotoxicity assay, Vero; type: cell-based; settings: read-out: IC50 normal Vero, 24 h incubation, n = 3
Outline: as §2

[4] = Substitution kinetics of chlorides by thiourea; type: physicochemical; settings: Nu = Tu, 35 °C; for k2^1st × 10^1: first step; for k2^1st × 10^1 / k2^2nd × 10^2: pH 7.2; for k–1^2nd × 10^5: second step back reaction; for k2^2nd × 10^2: second step
Outline: as §1

EtBr + CT-DNA adduct = assay: Fluorescence EtBr exchange titration on CT-DNA; type: binding, calf; settings: for n (number of binding sites) / KF × 10^–4 (Scatchard binding constant) / Kapp × 10^–6 (apparent binding constant) / Ksv × 10^–4 (Stern–Volmer quenching constant) / kq × 10^–12 (bimolecular quenching rate constant): EtBr exchange; for n (number of binding sites): Scatchard; for KF × 10^–4 (Scatchard binding constant) / Kapp × 10^–6 (apparent binding constant) / Ksv × 10^–4 (Stern–Volmer quenching constant) / kq × 10^–12 (bimolecular quenching rate constant) / Decrease in initial EtBr+CT-DNA fluorescence: pH 7.2; for Decrease in initial EtBr+CT-DNA fluorescence: λem = 596 nm, λex = 510 nm
Outline: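 Competitive EtBr displacement used EtBr 20.0 μM and CT-DNA 20.0 μM with test complex added at 0–150 μM, in 5 mM Tris/50 mM NaCl, pH 7.2. Samples were equilibrated about 14 h at 37 °C. Emission was 596 nm (excitation 510 nm), with inner-filter check. Data were analysed as Stern–Volmer Io/I vs [Q] and Scatchard log[(Io–I)/I] vs log[Q].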

CT-DNA = CT-DNA UV-vis absorption titration; type: binding, calf; settings: Van't Hoff equation ΔG = −RT lnKb
Outline: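 UV-vis titration of test complex (14 μM) with CT-DNA (0–90 μM) in 5 mM Tris–HCl/50 mM NaCl, pH 7.2. Complex came from a 5 mM DMSO stock diluted in buffer, and samples were equilibrated about 14 h at 37 °C. The binding constant came from absorbance changes, and ΔG from it.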

zebrafish embryos = assay: Zebrafish embryo acute toxicology; type: in vivo, Danio rerio; settings: 96 hpf; for morphological changes in zebrafish embryos: even at 90 M (printed); for LC50: zebrafish embryos

Chain of BSA (P02769 25-607): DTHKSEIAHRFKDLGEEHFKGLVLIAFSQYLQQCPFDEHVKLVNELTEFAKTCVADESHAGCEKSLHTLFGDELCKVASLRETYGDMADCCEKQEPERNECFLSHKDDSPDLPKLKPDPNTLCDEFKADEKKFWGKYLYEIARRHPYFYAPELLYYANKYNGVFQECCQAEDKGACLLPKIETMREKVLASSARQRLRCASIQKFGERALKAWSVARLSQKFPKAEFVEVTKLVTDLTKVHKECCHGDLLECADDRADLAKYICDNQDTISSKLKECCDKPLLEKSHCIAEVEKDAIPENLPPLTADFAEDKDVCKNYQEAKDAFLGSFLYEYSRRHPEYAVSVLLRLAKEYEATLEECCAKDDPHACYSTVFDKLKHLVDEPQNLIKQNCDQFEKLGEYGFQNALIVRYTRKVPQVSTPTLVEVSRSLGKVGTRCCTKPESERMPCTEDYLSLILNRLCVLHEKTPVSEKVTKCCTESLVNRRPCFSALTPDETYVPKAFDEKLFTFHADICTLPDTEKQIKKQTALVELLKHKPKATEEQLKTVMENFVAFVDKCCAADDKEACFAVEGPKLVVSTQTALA

Row | SMILES | % of NC (pcDNA cleavage) (supercoiled pcDNA) [%] | k2^1st × 10^1 [1] [M^–1 s^–1] | k1^2nd × 10^4 [1] | k2^1st × 10^1 [2] [M^–1 s^–1] | k–1^2nd × 10^5 [2] [s^–1] | k2^2nd × 10^2 [2] [M^–1 s^–1] | SI (IC50 of Vero cell line/IC50 of MCF-7 cell line) [3] | IC50 [3] [µM] | experimental ΔG of binding with BSA (BSA) [kJ mol^–1] | Ksv × 10^–5 (BSA) [M^–1] | kq × 10^–13 (BSA) [M^–1 s^–1] | KF × 10^–5 (BSA) [M^–1] | n (number of binding sites) (BSA) | Decrease in initial BSA fluorescence (BSA) | IC50 (normal Vero cell line) [µM] | k2^1st × 10^1 [4] [M^–1 s^–1] | k–1^2nd × 10^5 [4] [s^–1] | k2^2nd × 10^2 [4] [M^–1 s^–1] | n (number of binding sites) (EtBr + CT-DNA adduct) | KF × 10^–4 (Scatchard binding constant) (EtBr + CT-DNA adduct) [M^–1] | further results
1 | [Cl-].[Cl-].[Pt+2].[Ru+2].c1ccc(-c2nccnc2-c2ccccn2)nc1.c1cnc2c(c1)ccc1cccnc12.c1cnc2c(c1)ccc1cccnc12 [C1, [(1,10-phenanthroline)2Ru(II)(μ-2,3-bis(2-pyridyl)pyrazine)Pt(II)dichloride]^2+] | ~24 | 0.75 ± 0.11 | 0.37 ± 0.08 ^a s^–1 | 0.34 ± 0.09 | 0.20 ± 0.02 | 0.75 ± 0.04 | 2.12 | 9.1 ± 1.5 | −31.02 | 1.84 ± 0.08 | 1.84 ± 0.16 | 0.47 ± 0.06 | 0.84 ± 0.03 | up to 20% | 19.3 ± 2.1 | 1.45 ± 0.15 | 1.04 ± 0.04 | 2.73 ± 0.10 | 0.99 ± 0.04 | 1.00 ± 0.05 | Kapp × 10^–6 (apparent binding constant) (EtBr + CT-DNA adduct): 3.33 ± 0.11 M^–1; Ksv × 10^–4 (Stern–Volmer quenching constant) (EtBr + CT-DNA adduct): 1.59 ± 0.07 M^–1; kq × 10^–12 (bimolecular quenching rate constant) (EtBr + CT-DNA adduct): 0.69 ± 0.19 M^–1 s^–1; Decrease in initial EtBr+CT-DNA fluorescence (EtBr + CT-DNA adduct): up to 19%; ΔG of binding with CT-DNA (CT-DNA): −30 ± 3 kJ mol^–1; drop of survival rate when the concentration increased from 15 to 90 μM (zebrafish embryos): 50%; morphological changes in zebrafish embryos (zebrafish embryos): did not induce any significant morphological changes; LC50 (zebrafish embryos): 65.2 ± 1 µM
2 | [Cl-].[Cl-].[Pt+2].[Ru+2].c1ccc(-c2nc3ccccc3nc2-c2ccccn2)nc1.c1cnc2c(c1)ccc1cccnc12.c1cnc2c(c1)ccc1cccnc12 [C2, [(1,10-phenanthroline)2Ru(II)(μ-2,3-bis(2-pyridyl)quinoxaline)Pt(II)dichloride]^2+] | ~18 | 1.75 ± 0.18 | 1.02 ± 0.15 ^a s^–1 | 0.96 ± 0.13 | 0.84 ± 0.04 | 1.48 ± 0.08 | 4.38 | 4 ± 1.1 | −31.55 | 2.26 ± 0.15 | 2.26 ± 0.24 | 1.16 ± 0.10 | 1.00 ± 0.05 | ≤ 17% | 17.5 ± 1.9 | 4.26 ± 0.21 | 4.35 ± 0.09 | 8.65 ± 0.15 | 0.99 ± 0.05 | 1.98 ± 0.11 | Kapp × 10^–6 (apparent binding constant) (EtBr + CT-DNA adduct): 6.25 ± 0.17 M^–1; Ksv × 10^–4 (Stern–Volmer quenching constant) (EtBr + CT-DNA adduct): 2.83 ± 0.13 M^–1; kq × 10^–12 (bimolecular quenching rate constant) (EtBr + CT-DNA adduct): 1.23 ± 0.24 M^–1 s^–1; Decrease in initial EtBr+CT-DNA fluorescence (EtBr + CT-DNA adduct): ≤ 23%; ΔG of binding with CT-DNA (CT-DNA): −35 ± 2 kJ mol^–1; morphological changes in zebrafish embryos (zebrafish embryos): did not induce any significant morphological changes; LC50 (zebrafish embryos): 96.3 ± 1.4 µM
